Experiments:
[1] = molecular target: Carbonic anhydrase 9 (Homo sapiens, UniProt Q16790); test: Inhibition of human recombinant carbonic anhydrase 9 preincubated for 15 mins by stopped-flow CO2 hydrase assay
[2] = tested on: MCF7; test: Cytotoxicity against human MCF7 cells assessed as cell survival at 10 uM after 48 hrs by […]; assay type: functional; details: MCF7, 48 h, read-out: Survival
In short: (§1)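 MCF-7 human breast tumour cells seeded at 10^4 cells/well and left 24 h to attach. Compounds in DMSO added at 10, 25, 50 or 100 µM, triplicate wells per concentration, 48 h at 37 °C, 5% CO2. Cells fixed and stained 30 min with 0.4% SRB in 1% acetic acid, bound dye recovered in Tris-EDTA, absorbance read. Surviving fraction reported.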

[3] = tested on: MCF7; test: Cytotoxicity against human MCF7 cells assessed as cell survival at 25 uM after 48 hrs by […]; assay type: functional; details: MCF7, 48 h, read-out: Survival; in short: as §1
[4] = tested on: MCF7; test: Cytotoxicity against human MCF7 cells assessed as cell survival at 50 uM after 48 hrs by […]; assay type: functional; details: MCF7, 48 h, read-out: Survival; in short: as §1
[5] = tested on: MCF7; test: Cytotoxicity against human MCF7 cells assessed as reduction in cell survival after 48 hrs by MTT assay; details: MCF7, 48 h
[6] = tested on: MCF7; test: Cytotoxicity against human MCF7 cells assessed as cell survival at 100 uM after 48 hrs by SRB assay; details: MCF7, 48 h, read-out: Survival

| Compound | Ki [1] | viability at 10 µM [2] | viability at 25 µM [3] | viability at 50 µM [4] | IC50 [5] | viability at 100 µM [6] |
| --- | --- | --- | --- | --- | --- | --- |
| C/C(CC(=O)c1ccccc1)=N/n1cnc2c(c(-c3ccc(Br)cc3)cn2-c2ccc(S(N)(=O)=O)cc2)c1=N | 0.0028 µM | 38.1% | 33.3% | 25.1% | 7.84 µM | 30.1% |
| CC1=NN2C=Nc3c(c(-c4ccc(Br)cc4)cn3-c3ccc(S(N)(=O)=O)cc3)C2=NC(c2ccccc2)=C1 | 0.0036 µM | 30.3% | 30.6% | 27.7% | 7.29 µM | 28% |
| N#Cc1c(-c2ccc(Br)cc2)cn(-c2ccc(S(N)(=O)=O)cc2)c1N | 0.0063 µM | 32.7% | 27.3% | 23.3% | 7.56 µM | 25.5% |
| CCO/C=N/c1c(C#N)c(-c2ccc(Br)cc2)cn1-c1ccc(S(N)(=O)=O)cc1 | 0.0039 µM | 34% | 29.4% | 24.6% | 7.56 µM | 25.6% |
| N=c1c2c(-c3ccc(Br)cc3)cn(-c3ccc(S(N)(=O)=O)cc3)c2ncn1N | 0.0027 µM | 33% | 30.9% | 22.7% | 7.29 µM | 26.8% |
| N#Cc1c(N)nn2cnc3c(c(-c4ccc(Br)cc4)cn3-c3ccc(S(N)(=O)=O)cc3)c12 | 0.0024 µM | 34.7% | 29.2% | 21.3% | 7.56 µM | 22.1% |
| CCOC(=O)c1nc2c3c(-c4ccc(Br)cc4)cn(-c4ccc(S(N)(=O)=O)cc4)c3ncn2n1 | 0.0027 µM | 30.5% | 28.1% | 27.4% | 7.29 µM | 30.9% |
| CCOC(=O)Cc1nc2c3c(-c4ccc(Br)cc4)cn(-c4ccc(S(N)(=O)=O)cc4)c3ncn2n1 | 0.003 µM | 42.6% | 41% | 34.8% | 8.94 µM | 33.5% |
| CC(=O)Cc1nc2c3c(-c4ccc(Br)cc4)cn(-c4ccc(S(N)(=O)=O)cc4)c3ncn2n1 | 0.0031 µM | 40% | 39.9% | 36.5% | 8.94 µM | 35% |
| CCOC(=O)n1c(=O)nc2c3c(-c4ccc(Br)cc4)cn(-c4ccc(S(N)(=O)=O)cc4)c3ncn21 | 0.0026 µM | 36.1% | 31.1% | 23.2% | 7.56 µM | 21.6% |
| NS(=O)(=O)c1ccc(-n2cc(-c3ccc(Br)cc3)c3c2ncn2nnnc32)cc1 | – | 34.8% | 29.4% | 25.4% | 7.84 µM | 21.6% |
| NS(=O)(=O)c1ccc(-n2cc(-c3ccc(Br)cc3)c3c2N=CN2NC(=O)CN=C32)cc1 | – | 39.3% | 35.8% | 33.7% | 8.11 µM | 36.2% |
| NS(=O)(=O)c1ccc(-n2cc(-c3ccc(Br)cc3)c3c2ncn2[nH]c(=O)c(=O)nc32)cc1 | 0.325 µM | 43.6% | 36.6% | 35% | 8.66 µM | 35.8% |
| CC1=CC(C)=NN2C=Nc3c(c(-c4ccc(Br)cc4)cn3-c3ccc(S(N)(=O)=O)cc3)C2=N1 | 0.0496 µM | 38% | 28.5% | 33.2% | 7.84 µM | 37.5% |
| N#CC1=C(N)N=C2c3c(-c4ccc(Br)cc4)cn(-c4ccc(S(N)(=O)=O)cc4)c3N=CN2N=C1 | 0.0031 µM | 38.2% | 38% | 40.1% | 8.11 µM | 37.9% |
| CCOC(=O)C1=C(N)N=C2c3c(-c4ccc(Br)cc4)cn(-c4ccc(S(N)(=O)=O)cc4)c3N=CN2N=C1 | 0.003 µM | 37.2% | 37.7% | 35.3% | 7.84 µM | 39.1% |
| NS(=O)(=O)c1ccc(-n2cc(-c3ccc(Br)cc3)c3c2ncn2nc4c5ccccc5nc-4nc32)cc1 | – | 34.7% | 33.8% | 31.5% | 7.84 µM | 38.1% |
| CC(=O)N1C(=O)/C(=N\n2cnc3c(c(-c4ccc(Br)cc4)cn3-c3ccc(S(N)(=O)=O)cc3)c2=N)c2ccccc21 | – | 34.2% | 28.7% | 25.9% | 7.56 µM | 32.6% |
| COc1cccc2c1C(=O)c1c(O)c3c(c(O)c1C2=O)C[C@@](O)(C(=O)CO)C[C@@H]3O[C@H]1C[C@H](N)[C@H](O)[C@H](C)O1 [DOXORUBICIN] | – | 31.4% | 30.9% | 25.1% | – | 26.6% |
